21 compounds from ChEMBL document CHEMBL1147606, “Synthesis and cytotoxicity of hydrophobic esters of podophyllotoxins” (Bioorg Med Chem Lett, 2004) can be followed below.

What all share (format): functional, cell-based
One assay relates to A549. The experiment in a line: In vitro cytotoxicity against the A-549 (human lung carcinoma) neoplastic cell line.
In the next assay the test system is HT-29. Kind of assay: In vitro cytotoxicity against the HT-29 (human colon carcinoma) neoplastic cell line. Summed up:
(§1)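 In vitro assay adapted from Bergeron's method. P-388 was grown as a suspension culture of a mouse lymphoid neoplasm. A-549, HT-29 and MEL-28 were grown as monolayer cultures. Dose–response curves were constructed, and IC50 values (nM) were calculated from them.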

A further assay deals with P388. Kind of assay: In vitro cytotoxicity against the P-388 (from DBA/2 mouse) neoplastic cell line. In outline:
as §1

Another assay relates to SK-MEL-28. The experiment in a line: In vitro cytotoxicity against MEL-28 (human malign melanoma) neoplastic cell line. Summed up:
as §1

For orientation: IC50 means the concentration at which inhibition is half-maximal. High values mean weaker potency, low ones greater potency.

Each structure is given as a SMILES string.

For the compound `COc1cc([C@@H]2c3cc4c(cc3[C@H](OC(=O)Cc3ccccc3)[C@H]3COC(=O)[C@H]23)OCO4)cc(OC)c1OC`, the IC50 was 188 nM in the assay on A549 (Homo sapiens, A549); 188 nM in the assay on HT-29 (Homo sapiens, HT-29); 188 nM in the assay with P388 (Mus musculus, P388); 188 nM in the assay on SK-MEL-28 (Homo sapiens, SK-MEL-28).

In the case of `C=CC(=O)O[C@@H]1c2cc3c(cc2[C@@H](c2cc(OC)c(OC)c(OC)c2)[C@@H]2C(=O)OC[C@@H]21)OCO3`, the IC50 is 21 nM in the assay with A549 (Homo sapiens, A549); 21 nM in the assay on HT-29 (Homo sapiens, HT-29); 21 nM in the assay with P388 (Mus musculus, P388); 21 nM in the assay on SK-MEL-28 (Homo sapiens, SK-MEL-28).

Take `COc1cc([C@@H]2c3cc4c(cc3[C@@H](OC(=O)/C=C/c3ccccc3)[C@H]3COC(=O)[C@H]23)OCO4)cc(OC)c1OC`: the IC50 came to 184 nM in the assay on A549 (Homo sapiens, A549); 184 nM in the assay with HT-29 (Homo sapiens, HT-29); 184 nM in the assay on P388 (Mus musculus, P388); 184 nM with SK-MEL-28 (Homo sapiens, SK-MEL-28).

Turning to `C=CC(=O)O[C@H]1c2cc3c(cc2[C@@H](c2cc(OC)c(OC)c(OC)c2)[C@@H]2C(=O)OC[C@@H]21)OCO3`, the 50% inhibitory concentration (IC50) in the assay on A549 (Homo sapiens, A549) worked out at 53 nM; in the assay with HT-29 (Homo sapiens, HT-29), 55 nM; in the assay on P388 (Mus musculus, P388) it was 55 nM; with SK-MEL-28 (Homo sapiens, SK-MEL-28), 53 nM.

For the compound `COc1cc([C@@H]2c3cc4c(cc3[C@H](OC(=O)/C=C/c3ccccc3)[C@H]3COC(=O)[C@H]23)OCO4)cc(OC)c1OC`, the IC50 in the assay on A549 (Homo sapiens, A549) stood at 9180 nM; with HT-29 (Homo sapiens, HT-29), 9180 nM; in the assay with P388 (Mus musculus, P388), 4590 nM; with SK-MEL-28 (Homo sapiens, SK-MEL-28), 9180 nM.

`COc1cc([C@@H]2c3cc4c(cc3[C@@H](O)[C@H]3COC(=O)[C@@H]23)OCO4)cc(OC)c1OC`: the IC50 came to 12 nM in the assay with A549 (Homo sapiens, A549); 24 nM with HT-29 (Homo sapiens, HT-29); 12 nM in the assay with P388 (Mus musculus, P388).

With `C=CC(=O)O[C@@H]1c2cc3c(cc2[C@@H](c2cc(OC)c(OC)c(OC)c2)[C@H]2C(=O)OC[C@@H]21)OCO3`, the IC50 with A549 (Homo sapiens, A549) amounted to 213 nM; in the assay with HT-29 (Homo sapiens, HT-29), 213 nM; in the assay with P388 (Mus musculus, P388), 213 nM; in the assay with SK-MEL-28 (Homo sapiens, SK-MEL-28), 213 nM.

For `COc1cc([C@@H]2c3cc4c(cc3[C@H](OC(=O)c3ccccc3)[C@H]3COC(=O)[C@H]23)OCO4)cc(OC)c1OC`, the IC50 worked out at 1930 nM with A549 (Homo sapiens, A549); 1930 nM in the assay with HT-29 (Homo sapiens, HT-29); 1930 nM in the assay on P388 (Mus musculus, P388); 1930 nM with SK-MEL-28 (Homo sapiens, SK-MEL-28).

As to `COc1cc([C@@H]2c3cc4c(cc3[C@@H](OC(=O)c3ccccc3)[C@H]3COC(=O)[C@H]23)OCO4)cc(OC)c1OC`, the IC50 in the assay on A549 (Homo sapiens, A549) worked out at 48 nM; in the assay with HT-29 (Homo sapiens, HT-29) it was 48 nM; with P388 (Mus musculus, P388), 24 nM; with SK-MEL-28 (Homo sapiens, SK-MEL-28), 48 nM.

On to `C=CC(=O)O[C@H]1c2cc3c(cc2[C@@H](c2cc(OC)c(OC)c(OC)c2)[C@H]2C(=O)OC[C@@H]21)OCO3`, for which the IC50 with A549 (Homo sapiens, A549) is 213 nM; with HT-29 (Homo sapiens, HT-29), 213 nM; in the assay with P388 (Mus musculus, P388), 213 nM; with SK-MEL-28 (Homo sapiens, SK-MEL-28), 213 nM.

For `COc1cc([C@@H]2c3cc4c(cc3[C@@H](OC(=O)CC3CC5CCC3C5)[C@H]3COC(=O)[C@H]23)OCO4)cc(OC)c1OC` (some centres undefined), the IC50 came out at 454 nM in the assay on A549 (Homo sapiens, A549); 454 nM in the assay with HT-29 (Homo sapiens, HT-29); 454 nM with P388 (Mus musculus, P388); 454 nM with SK-MEL-28 (Homo sapiens, SK-MEL-28).

`COc1cc([C@@H]2c3cc4c(cc3[C@@H](OC(=O)Cc3ccccc3)[C@H]3COC(=O)[C@H]23)OCO4)cc(OC)c1OC`: the IC50 with A549 (Homo sapiens, A549) was 94 nM; in the assay with HT-29 (Homo sapiens, HT-29), 94 nM; in the assay with P388 (Mus musculus, P388), 47 nM; with SK-MEL-28 (Homo sapiens, SK-MEL-28), 94 nM.

For the compound `COc1cc([C@@H]2c3cc4c(cc3[C@H](OC(=O)C3CC5C=CC3C5)[C@H]3COC(=O)[C@H]23)OCO4)cc(OC)c1OC` (some centres undefined), the IC50 in the assay on A549 (a549), in the assay on HT-29 (ht-29), with P388 (p388) and in the assay with SK-MEL-28 (sk-mel-28) was 468 nM each time.

With `COc1cc([C@@H]2c3cc4c(cc3[C@@H](OC(=O)C3CC5C=CC3C5)[C@H]3COC(=O)[C@H]23)OCO4)cc(OC)c1OC` (some centres undefined), the IC50 with A549 (Homo sapiens, A549) is 1120 nM; in the assay on HT-29 (Homo sapiens, HT-29) it was 1120 nM; in the assay with P388 (Mus musculus, P388), 1120 nM; in the assay on SK-MEL-28 (Homo sapiens, SK-MEL-28), 1120 nM.

For `CCCCCCC(=O)O[C@@H]1c2cc3c(cc2[C@@H](c2cc(OC)c(OC)c(OC)c2)[C@H]2C(=O)OC[C@@H]21)OCO3`, the IC50 in the assay with A549 (Homo sapiens, A549) stood at 190 nM; in the assay on HT-29 (Homo sapiens, HT-29), 190 nM; in the assay with P388 (Mus musculus, P388) it was 190 nM; in the assay on SK-MEL-28 (Homo sapiens, SK-MEL-28), 190 nM.

As for `COc1cc([C@@H]2c3cc4c(cc3[C@H](OC(=O)C3CC5C=CC3C5)[C@H]3COC(=O)[C@@H]23)OCO4)cc(OC)c1OC` (some centres undefined), the IC50 was found to be 19 nM in the assay on A549 (Homo sapiens, A549); 19 nM with HT-29 (Homo sapiens, HT-29); 19 nM in the assay on P388 (Mus musculus, P388); 19 nM in the assay on SK-MEL-28 (Homo sapiens, SK-MEL-28).

Turning to `COc1cc([C@@H]2c3cc4c(cc3C(OC(=O)C3CC5C=CC3C5)[C@H]3COC(=O)C23)OCO4)cc(OC)c1OC` (single isomer, unassigned), the IC50 in the assay with A549 (a549) turned out to be 4 nM; in the assay on HT-29 (ht-29) it was 4 nM; with P388 (p388), 5 nM; in the assay with SK-MEL-28 (sk-mel-28), 4 nM.

For the compound `COc1cc([C@@H]2c3cc4c(cc3[C@H](O)[C@H]3COC(=O)[C@@H]23)OCO4)cc(OC)c1OC` [AXL-1717], the half-inhibitory concentration (IC50) with A549 (Homo sapiens, A549) was 60 nM; in the assay with HT-29 (Homo sapiens, HT-29), 60 nM; with P388 (Mus musculus, P388) it was 60 nM.

For `COc1cc([C@@H]2c3cc4c(cc3[C@@H](O)[C@H]3COC(=O)[C@H]23)OCO4)cc(OC)c1OC` [EPIPODOPHYLLOTOXIN], the IC50 turned out to be 6000 nM with A549 (Homo sapiens, A549); 6000 nM with HT-29 (Homo sapiens, HT-29); 6000 nM in the assay with P388 (Mus musculus, P388).

In the case of `COc1cc([C@@H]2c3cc4c(cc3[C@@H](O[C@@H]3O[C@@H]5CO[C@@H](C)O[C@H]5[C@H](O)[C@H]3O)[C@H]3COC(=O)[C@H]23)OCO4)cc(OC)c1O` [ETOPOSIDE], the IC50 in the assay with HT-29 (Homo sapiens, HT-29) stood at 1700 nM; in the assay with P388 (Mus musculus, P388), 170 nM; with SK-MEL-28 (Homo sapiens, SK-MEL-28) it was 850 nM.

Turning to `COc1cc([C@@H]2c3cc4c(cc3[C@H](O)[C@H]3COC(=O)[C@H]23)OCO4)cc(OC)c1OC` [PODOFILOX], the IC50 stood at 2900 nM in the assay with A549 (Homo sapiens, A549); 2900 nM with HT-29 (Homo sapiens, HT-29); 2900 nM in the assay with P388 (Mus musculus, P388).
